Measured values pooled from the literature.
Lines come from different studies, so protocols differ. pIC50: −log10 of the molar value.
SLC22A8: Organic anion transporter 3 (SLC22A8, Homo sapiens, UniProt Q8TCC7)

| Structure (SMILES) | tested on | assay | system | setting | quantity | result |
| --- | --- | --- | --- | --- | --- | --- |
| CCc1nc2c(C)cc(N3CCN(CC(=O)N4CC(O)C4)CC3)cn2c1N(C)c1nc(-c2ccc(F)cc2)c(C#N)s1 |  |  | human, plasma | oral, 1500 mg, single dose, fed, healthy volunteers | AUC(0-inf) | 168000 ng·h/mL |
| CC(=O)O[C@H]1C(=O)[C@@]2(C)[C@H]([C@H](OC(=O)c3ccccc3)[C@]3(O)C[C@H](OC(=O)[C@H](O)[C@@H](NC(=O)c4ccccc4)c4ccccc4)C(C)=C1C3(C)C)[C@]1(OC(C)=O)CO[C@@H]1C[C@@H]2O | Bel-7402 | cell growth or viability, MTT |  | 48 h | pIC50 | 4.55 |
| CC(C)n1cc(C#N)c2cc(-n3cc(C(=O)O)cn3)ccc21 |  |  | human, plasma | oral, 200 mg, single dose, fed | AUC(0-t) | 43700 ng·h/mL |
| COc1ccc([C@@H]2CN(C(=O)[C@@H](O)CO)C[C@@]2(C)[C@@H](C)O)cc1OC1CN(c2ccc(C)cn2)C1 |  |  | human, plasma | oral, 20 mg, single dose, healthy volunteers | AUC(0-inf) | 4090 ng·h/mL |
| CC(C)(O)c1ccccc1-c1ccc2[nH]c(/C=C/c3ccc(C(F)(F)F)cc3)nc2c1 |  |  | male human, plasma | oral, 5 mg, single dose, fasted, healthy volunteers | AUC(0-t) | 971 ng·h/mL |
| O=C(O)CSc1nnc(Br)n1-c1ccc(C2CC2)c2ccccc12 | SLC22A8 | transporter uptake, inhibitor, radiometric |  | 5 µM, 1 h, oocytes | inhibition | 64% |
| CN(C(=O)n1cnc(-c2ccc[n+]([O-])c2)c1)C1CCCCC1 | SLC22A8 | transporter uptake, inhibitor | HEK293 | 3 µg/mL | inhibition | 10% |
| CCCCNc1cc(C(=O)O)cc(S(N)(=O)=O)c1Oc1ccccc1 | SLC22A8 | transporter uptake, inhibitor, radiometric |  | 200 µM, 1 h, oocytes | inhibition | 97% |
| CON=C(N)c1ccc(-c2ccc(-c3ccc(C(N)=NOC)cc3)o2)cc1 | Cytochrome P450 4F3 (CYP4F3, Homo sapiens, UniProt Q08477) | enzyme activity, substrate |  |  | Km | 3.2 µM |
| CC(C)(C)c1ccc(O)c(CN(Cc2cc(C(C)(C)C)ccc2O)C2CCC(NC(N)=O)CC2)c1 (stereo not shown) |  |  | male C57BL/6 mouse, brain | intraperitoneal, 5 mg/kg, single dose | tissue/plasma ratio | 0.68 |
